Test results reported in ChEMBL document CHEMBL1127605, “Synthesis of naphthalenesulfonic acid small molecules as selective inhibitors of the DNA polymerase and ribonuclease H activities of HIV-1 reverse transcriptase” (J Med Chem, 1994).

Tests used:
[1] = molecular target: Human immunodeficiency virus type 1 reverse transcriptase (Human immunodeficiency virus 1) (UniProt Q72547); assay: Inhibition of DNA polymerase activity of HIV-1 reverse transcriptase (at 50 uM)
In short: (§1)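 Recombinant HIV-1 RT (BH-10 proviral clone, E. coli-expressed, purified to homogeneity, ~66 kDa) preincubated 5 min at 30 °C with test compound (50 μM for DNA polymerase, 200 μM for RNase H); reaction started with substrate, 30 min at 37 °C; residual activity expressed relative to initial linear rate without drug.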

[2] = molecular target: Human immunodeficiency virus type 1 reverse transcriptase (Human immunodeficiency virus 1) (UniProt Q72547); assay: Inhibition of Ribonuclease H activity of HIV-1 reverse transcriptase (at 200 uM); in short: as §1
[3] = molecular target: Human immunodeficiency virus type 1 reverse transcriptase (Human immunodeficiency virus 1, UniProt Q72547); assay: The 50% inhibitory concentration was measured as inhibition of Ribonuclease H activity of reverse transcriptase
MT4 [4] = assay: 50% cytotoxic concentration was determined on HIV-1 (HTLV-IIIB) in MT-4 cells; assay type: functional; conditions: Homo sapiens
MT4 [5] = assay: 50% effective antiviral concentration was determined on HIV-1 (HTLV-IIIB) in MT-4 cells; assay type: functional, cell-based; conditions: Homo sapiens

SMILES | Initial activity [1] [%] | Initial activity [2] [%] | IC50 [3] [µM] | CC50 (MT4 [4]) [µM] | EC50 (MT4 [5]) [µM]
Cc1cc(C)c(S(=O)(=O)Nc2cc(C(=O)O)c(O)c(S(=O)(=O)O)c2)c(C)c1S(=O)(=O)Nc1cc(C(=O)O)c(O)c(S(=O)(=O)O)c1 | 2 | 32 |  |  | 
O=C(CCCCCCCCCCC(=O)Nc1ccc(S(=O)(=O)O)c2cccc(S(=O)(=O)O)c12)Nc1ccc(S(=O)(=O)O)c2cccc(S(=O)(=O)O)c12 | 13 | 16 |  |  | 
Nc1ccc(S(=O)(=O)O)c2ccccc12 | 100 | 88 |  |  | 
O=C(Oc1cc(S(=O)(=O)O)cc2cc(S(=O)(=O)O)ccc12)c1ccc(-c2ccc(C(=O)Oc3cc(S(=O)(=O)O)cc4cc(S(=O)(=O)O)ccc34)cc2)cc1 | 0.2 | 0 | 14.4 | > 500 | 81.5
Nc1ccc(S(=O)(=O)O)c2cccc(S(=O)(=O)O)c12 | 100 | 100 |  |  | 
O=C(CCCCCCCCC(=O)Nc1ccc(S(=O)(=O)O)c2ccccc12)Nc1ccc(S(=O)(=O)O)c2ccccc12 | 94 | 70 |  |  | 
CCCCCCCCCCCCCCCC(=O)Oc1cc(S(=O)(=O)O)cc2cc(S(=O)(=O)O)cc(OC(=O)CCCCCCCCCCCCCCC)c12 | 0 | 27 |  |  | 
O=C(CCCCCCCCCCC(=O)Nc1ccc(S(=O)(=O)O)c2ccccc12)Nc1ccc(S(=O)(=O)O)c2ccccc12 | 100 | 32 |  | > 500 | 260
O=S(=O)(O)c1ccc2c(OS(=O)(=O)c3cccc4c(S(=O)(=O)Oc5cc(S(=O)(=O)O)cc6cc(S(=O)(=O)O)ccc56)cccc34)cc(S(=O)(=O)O)cc2c1 | 0 | 43 | 215 | 322 | 39
O=S(=O)(O)c1cccc2ccc(OS(=O)(=O)c3ccc(-c4ccc(S(=O)(=O)Oc5ccc6cccc(S(=O)(=O)O)c6c5)cc4)cc3)cc12 | 0 | 48 |  |  | 
Cc1cc(C)c(S(=O)(=O)Oc2ccc3cccc(S(=O)(=O)O)c3c2)c(C)c1S(=O)(=O)Oc1ccc2cccc(S(=O)(=O)O)c2c1 | 13 | 23 |  | 228 | 42
O=C(CCCCCCCCC(=O)Nc1cc(S(=O)(=O)O)cc2cc(S(=O)(=O)O)cc(O)c12)Nc1cc(S(=O)(=O)O)cc2cc(S(=O)(=O)O)cc(O)c12 | 0 | 30 |  |  | 
O=C(O)c1cc(NS(=O)(=O)c2cccc3c(S(=O)(=O)Nc4cc(C(=O)O)c(O)c(S(=O)(=O)O)c4)cccc23)cc(S(=O)(=O)O)c1O | 46 | 75 |  |  | 
O=C(CCCCCCC(=O)Nc1ccc(S(=O)(=O)O)c2cccc(S(=O)(=O)O)c12)Nc1ccc(S(=O)(=O)O)c2cccc(S(=O)(=O)O)c12 | 100 | 84 |  |  | 
CCCCCCCCCCCCCCCc1nc2c(cc(S(=O)(=O)O)c3ccccc32)o1 | 0.2 | 68 |  | 42 | > 42
O=C(Nc1ccc(S(=O)(=O)O)c2cccc(S(=O)(=O)O)c12)c1ccc(C(=O)Nc2ccc(S(=O)(=O)O)c3cccc(S(=O)(=O)O)c23)cc1 | 90 | 92 |  |  | 
CCCCCCCCCCCCCCCC(=O)Nc1c(OC(=O)CCCCCCCCCCCCCCC)cc(S(=O)(=O)O)c2ccccc12 | 0.03 | 5.3 |  | 41 | > 41
CCCCCCCCCCCCCCCC(=O)Oc1cc(S(=O)(=O)O)c2ccccc2c1N | 6.5 | 7.5 |  | 38 | > 38
O=S(=O)(O)c1cc(S(=O)(=O)O)c2cc(NS(=O)(=O)c3ccc(-c4ccc(S(=O)(=O)Nc5ccc6cc(S(=O)(=O)O)cc(S(=O)(=O)O)c6c5)cc4)cc3)ccc2c1 | 0.9 | 28 |  |  | 
O=S(=O)(O)c1cccc2ccc(OS(=O)(=O)c3cccc4c(S(=O)(=O)Oc5ccc6cccc(S(=O)(=O)O)c6c5)cccc34)cc12 | 25 | 17 |  |  | 
O=C(CCCCCCCCC(=O)Nc1ccc(S(=O)(=O)O)c2cccc(S(=O)(=O)O)c12)Nc1ccc(S(=O)(=O)O)c2cccc(S(=O)(=O)O)c12 | 54 | 57 |  |  | 
CC(C)CCCC(C)C1CCC2C3CC=C4CC(OC(=O)Nc5cc(S(=O)(=O)O)cc6cc(S(=O)(=O)O)cc(O)c56)CC[C@]4(C)C3CC[C@]12C (stereo not given in full) | 0 | 0 |  | > 500 | > 500
CCCCCCCCCCCCCCCC(=O)Nc1ccc(S(=O)(=O)O)c2cccc(S(=O)(=O)O)c12 | 0.16 | 2.8 | 27.5 | 225 | 100
CCCCCCCCCCCCCCCC(=O)Nc1c(O)cc(S(=O)(=O)O)c2ccccc12 | 0.02 | 3 | 47.6 | 21 | > 21
O=C(CCCCCCC(=O)Nc1ccc(S(=O)(=O)O)c2ccccc12)Nc1ccc(S(=O)(=O)O)c2ccccc12 | 90 | 59 |  |  | 
CCCCCCCCCCCCCCCC(=O)Nc1ccc(S(=O)(=O)O)c2ccccc12 | 100 | 98 |  | 47 | > 47
O=S(=O)(O)c1cc(S(=O)(=O)O)c2cc(NS(=O)(=O)c3cccc4c(S(=O)(=O)Nc5ccc6cc(S(=O)(=O)O)cc(S(=O)(=O)O)c6c5)cccc34)ccc2c1 | 16 | 51 |  |  | 
